# What was measured:
# [1] = tested on: K562; test: In Vitro cytotoxicity against human cancer cell line, K-562; type: functional
# Summary of the method: (§1)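 MTT cytotoxicity assay across a panel of nine human cancer cell lines, run in the institutional Pharmacology and Analytic Core Laboratory by a previously described protocol. Cisplatin and a diamide were included as reference controls. Activity above 20 μM/mL was regarded as not significant.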
# [2] = (§2) In Vitro cytotoxicity against human cancer cell line, SKOV; type: functional, Cancer cell lines; summary of the method: as §1
# [3] = (§3) In Vitro cytotoxicity against human cancer cell line, BRO; type: functional, Cancer cell lines; summary of the method: as §1
# [4] = tested on: HL-60; test: In Vitro cytotoxicity against human cancer cell line, HL-60; type: functional; summary of the method: as §1
# [5] = tested on: MCF7; test: In Vitro cytotoxicity against human cancer cell line, MCF-7; type: functional; summary of the method: as §1
# [6] = tested on: HT-29; test: In Vitro cytotoxicity against human cancer cell line, HT-29; type: functional; summary of the method: as §1
# [7] = (§4) In Vitro cytotoxicity against human cancer cell line, MDA-213; type: functional, Cancer cell lines; summary of the method: as §1
# [8] = tested on: PC-3; test: In Vitro cytotoxicity against human cancer cell line, PC-3; type: functional; summary of the method: as §1
# [9] = tested on: OVCAR; test: In Vitro cytotoxicity against human cancer cell line, OVCAR; type: functional; summary of the method: as §1
# [10] = tested on: Cancer cell lines; test: as §2; type: functional; summary of the method: as §1
# [11] = tested on: Cancer cell lines; test: as §3; type: functional; summary of the method: as §1
# [12] = tested on: Cancer cell lines; test: as §4; type: functional; summary of the method: as §1
Compound,Cytotoxicity [1],Cytotoxicity [2],Cytotoxicity [3],Cytotoxicity [4],Cytotoxicity [5],Cytotoxicity [6],Cytotoxicity [7],Cytotoxicity [8],Cytotoxicity [9],Cytotoxicity [10],Cytotoxicity [11],Cytotoxicity [12]
O=C1c2ccccc2C(=O)N1C1C(=O)N(c2cc3c4ccccc4ccc3c3ccccc23)[C@H]1c1ccccc1 (stereo not given in full),>20 µM,>20 µM,>20 µM,>20 µM,>20 µM,>20 µM,>20 µM,>20 µM,>20 µM,,,
O=C1C(Oc2ccccc2)[C@H](c2ccccc2)N1c1cc2c3ccccc3ccc2c2ccccc12 (stereo not given in full),>20 µM,>20 µM,>20 µM,>20 µM,>20 µM,>20 µM,>20 µM,>20 µM,>20 µM,,,
CC(=O)OC1C(=O)N(c2cc3c4ccccc4ccc3c3ccccc23)[C@H]1c1ccccn1 (stereo not given in full),2.5 µM,9 µM,11 µM,2.5 µM,14.93 µM,15.9 µM,14.46 µM,,,,,
CC(=O)OC1C(=O)N(c2cccc3ccccc23)[C@@H]1c1ccccc1 (stereo not given in full),>20 µM,>20 µM,>20 µM,>20 µM,>20 µM,>20 µM,>20 µM,>20 µM,>20 µM,,,
CISPLATIN,2.33 µM,,,1.66 µM,10.1 µM,17 µM,,4.66 µM,3.99 µM,5.99 µM,7.66 µM,12.3 µM
CN1CCN(C(=O)CCC(=O)Nc2cc3c4ccccc4ccc3c3ccccc23)CC1,12.7 µM,11.05 µM,33.64 µM,9.41 µM,40 µM,16.7 µM,12.23 µM,27.29 µM,18.11 µM,,,
CC(=O)OC1C(=O)N(c2ccc3ccc4cccc5ccc2c3c45)[C@H]1c1ccccc1 (stereo not given in full),>20 µM,>20 µM,>20 µM,>20 µM,>20 µM,>20 µM,>20 µM,>20 µM,>20 µM,,,
CC(=O)OC1C(=O)N(c2ccccc2)C1c1cc2c3ccccc3ccc2c2ccccc12 (stereo not given),>20 µM,>20 µM,>20 µM,>20 µM,>20 µM,>20 µM,>20 µM,>20 µM,>20 µM,,,
O=C1C(Oc2ccccc2)[C@H](c2ccccc2)N1c1cc2ccccc2c2ccccc12 (stereo not given in full),>20 µM,>20 µM,>20 µM,>20 µM,>20 µM,>20 µM,>20 µM,>20 µM,>20 µM,,,
CC(=O)OC1C(=O)N(c2cccc3cc4ccccc4cc23)[C@@H]1c1ccccc1 (stereo not given in full),>20 µM,>20 µM,>20 µM,>20 µM,>20 µM,>20 µM,>20 µM,>20 µM,>20 µM,,,
CC(=O)OC1C(=O)N(c2cc3ccccc3c3ccccc23)[C@H]1c1ccccc1 (stereo not given in full),4 µM,18 µM,10.48 µM,5.21 µM,10.09 µM,10.49 µM,12.49 µM,9.3 µM,18 µM,,,
CC(=O)OC1C(=O)N(c2cc3c4ccccc4ccc3c3ccccc23)[C@H]1c1ccccc1 (stereo not given in full),4.33 µM,6.88 µM,10.84 µM,3.64 µM,9.81 µM,5.66 µM,11.98 µM,16.32 µM,4.17 µM,,,
CC(=O)OC1C(=O)N(c2cccc3cc4c(cc23)Cc2cc3ccccc3cc2-4)[C@H]1c1ccccc1 (stereo not given in full),>20 µM,>20 µM,>20 µM,>20 µM,>20 µM,>20 µM,>20 µM,>20 µM,>20 µM,,,

# Source: ChEMBL document CHEMBL1145010, “Stereoselective synthesis of beta-lactams with polyaromatic imines: entry to new and novel anticancer agents” (2003)
